Experimental findings from ChEMBL document CHEMBL5634075, “An electrophilic fragment screening for the development of small molecules targeting caspase-2” (Eur J Med Chem, 2023) are described below.

The target in data set [1] is T1, Caspase-2 (Homo sapiens, UniProt P42575).
T1 sequence (P42575 whole entry): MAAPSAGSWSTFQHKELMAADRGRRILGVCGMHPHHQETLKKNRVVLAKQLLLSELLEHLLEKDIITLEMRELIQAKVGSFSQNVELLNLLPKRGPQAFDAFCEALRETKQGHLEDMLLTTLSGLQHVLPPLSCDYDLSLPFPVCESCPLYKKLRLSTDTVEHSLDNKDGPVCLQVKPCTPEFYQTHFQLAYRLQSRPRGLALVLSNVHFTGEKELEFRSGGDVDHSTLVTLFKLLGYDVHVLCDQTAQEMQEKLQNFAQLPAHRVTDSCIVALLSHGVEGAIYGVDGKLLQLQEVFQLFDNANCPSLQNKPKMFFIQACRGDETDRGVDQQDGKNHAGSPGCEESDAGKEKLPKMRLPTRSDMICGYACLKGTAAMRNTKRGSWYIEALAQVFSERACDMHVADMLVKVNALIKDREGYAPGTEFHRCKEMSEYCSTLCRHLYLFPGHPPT
Nature of the data set: Inhibition of recombinant caspase-2 (unknown origin) using Z-VDVAD-AFC as substrate measured after 40 mins by fluorescence assay. In short, it runs like this:
(§1)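 Ten-point curves in duplicate, 0.4 nM–100 µM. Enzyme (5 nM caspase-2 or cp-caspase-2) in MES pH 6.5 buffer with 10 mM DTT, preincubated with compound 40 min at 37 °C. Then 5 µM Z-VDVAD-AFC. AFC read at ex 400/em 505 nm every 3 min for 1 h. Background-corrected 40-min values fitted to four-parameter sigmoidal curves. Mean ± SEM of N independent experiments.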

Data set [2] concerns the target T2, Caspase-3 (Homo sapiens, UniProt P42574).
T2 sequence (P42574 whole entry): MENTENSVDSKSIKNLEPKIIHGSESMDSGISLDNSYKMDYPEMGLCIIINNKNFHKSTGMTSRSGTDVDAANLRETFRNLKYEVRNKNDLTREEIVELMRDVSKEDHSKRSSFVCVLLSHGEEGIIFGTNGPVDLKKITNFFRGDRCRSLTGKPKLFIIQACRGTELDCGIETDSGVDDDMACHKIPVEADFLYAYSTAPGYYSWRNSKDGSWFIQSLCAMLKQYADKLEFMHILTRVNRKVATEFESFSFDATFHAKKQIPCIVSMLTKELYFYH
Nature of the data set: Inhibition of recombinant caspase-3 (unknown origin) at 125 uM using Ac-DEVD-AFC as substrate measured after 40 mins by fluorescence assay relative to control. As to conditions: recombinant caspase-3, probe Ac-DEVD-AFC.

Data set [3] addresses T2, Caspase-3. In words: Inhibition of recombinant caspase-3 (unknown origin) at 62.5 uM using Ac-DEVD-AFC as substrate measured after 40 mins by fluorescence assay relative to control. To be noted: recombinant caspase-3, probe Ac-DEVD-AFC.
Data set [4] addresses T3, Caspase-2 (Homo sapiens) (UniProt P42575).
T3 sequence (whole entry): T1 sequence (P42575 whole entry)
In words: Covalent irreversible binding affinity to recombinant caspase-2 (unknown origin) assessed as modification at Cys320 residue measured after 1 hr by trypsin digestion based UPLC-MS/MS analysis. The gist of the method: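 Recombinant caspase-2 (34 µM, 15 µL) mixed with test compound (1 µL of 10 mM DMSO stock), brought to 50 µL in MES pH 6.5 caspase-2 buffer, 1 h at 37 °C. Then iodoacetamide (62 mM final) 1 h dark RT. Samples denatured in 8 M urea/5 mM DTT and re-alkylated with IAD. Trypsin digestion overnight at 37 °C with 10% acetonitrile. C18 desalting, then gradient LC-MS/MS peptide sequencing.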

The target of data set [5] is T3, Caspase-2 (Homo sapiens). In words: Irreversible inhibition of recombinant caspase-2 (unknown origin) assessed as ratio of Kinact/Ki using Z-VDVAD-AFC as substrate measured after 40 mins by fluorescence assay. The gist of the method:
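Caspase-2 kinetic fluorometric assay with Z-VDVAD-AFC. kOBS values obtained from progress curves at four or more inhibitor concentrations. kinact/Ki then derived by two-step irreversible secondary regression (Copeland).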

The species named for another data set is Homo sapiens. Nature of the data set: Selectivity ratio of IC50 for recombinant caspase-3 (unknown origin) to recombinant caspase-2 (unknown origin).
Data set [6] concerns the target T3, Caspase-2 (Homo sapiens). In words: Inhibition of recombinant caspase-2 (unknown origin) at 6.25 uM using Z-VDVAD-AFC as substrate measured after 40 mins by fluorescence assay relative to control. The gist of the method: (§2)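 Two-point single-run screen in duplicate at 12.5 and 6.25 µM. Then 5 µM Z-VDVAD-AFC, 40 min at 37 °C, stopped with 5 M acetic acid. AFC fluorescence read at ex 400/em 505 nm, corrected for buffer+protein background.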

Data set [7] has as its target T3, Caspase-2 (Homo sapiens). Nature of the data set: Inhibition of recombinant caspase-2 (unknown origin) at 12.5 uM using Z-VDVAD-AFC as substrate measured after 40 mins by fluorescence assay relative to control. The gist of the method:
as §2

The target of data set [8] is T2, Caspase-3. In words: Inhibition of recombinant caspase-3 (unknown origin) using Ac-DEVD-AFC as substrate measured after 40 mins by fluorescence assay.
Data set [9] concerns the target T3, Caspase-2 (Homo sapiens). In words: Covalent irreversible binding affinity to recombinant caspase-2 (unknown origin) assessed as modification at Cys320 residue […] measured after 1 hr by trypsin digestion based UPLC-MS/MS analysis. The gist of the method:
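Recombinant caspase-2 (34 µM stock) incubated 1 h at 37 °C with compound (10 mM DMSO stock) in pH 6.5 MES buffer with NaCl, CHAPS, sucrose and 10 mM DTT. Free cysteines were capped with iodoacetamide (62 mM final, 1 h, dark, RT). Samples were dried, denatured in 8 M urea/DTT, re-alkylated, trypsin-digested overnight at 37 °C, C18-desalted and analysed by gradient LC-MS/MS peptide sequencing.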

In data set [10] the test system is HepG2. Nature of the data set: Induction of GSH depletion in human HepG2 cells at >10 uM measured after 22 hrs by GSH-glo luminescence assay. It counts as functional, cell-based. The gist of the method:
(§3)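 HepG2 cells at 250 cells/well, 1536-well format, settled 4 h at 37 °C and 5% CO2. Compound added (50 nL), 22 h incubation. Medium removed by centrifugation. GSH-Glo reagent 30 min at RT, then Luciferin Detection Reagent 15 min at RT. Luminescence read.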

For data set [11], the system named is HepG2. Nature of the data set: Induction of GSH depletion in human HepG2 cells at <10 uM measured after 22 hrs by GSH-glo luminescence assay. The class given is functional, cell-based. In short, it runs like this: as §3
In data set [12] the test system is HepG2. Nature of the data set: Cytotoxicity against human HepG2 cells assessed as reduction in cell viability measured after 22 hrs by cell-titer glo assay. The class given is functional, cell-based. The gist of the method: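 HepG2 cells at 250 cells/well, 1536-well format, settled 4 h at 37 °C and 5% CO2. Compound added acoustically (50 nL), 22 h at 37 °C. CellTiter-Glo reagent added, 15 min at room temperature, then luminescence read.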

Data set [13] concerns the target T1, Caspase-2. Nature of the data set: Inhibition of recombinant cp-caspase-2 (unknown origin) using Z-VDVAD-AFC as substrate measured after 40 mins by fluorescence assay. In short, it runs like this: as §1
In data set [14] the test system is HepG2. Nature of the data set: Induction of GSH depletion in human HepG2 cells measured after 22 hrs by GSH-glo luminescence assay. As to conditions: HepG2, 22 h, read-out: pIC50 (converted).

Several values for one entry are separate records, joined by “and”; a condition that tells them apart may be missing. Identical values can stand only once. Activity calls are given as the source filed them. The rule behind the calls is not given here. Where a SMILES comes first, the peptide text is derived from it.

Usually inhibition stands for the relative decrease from the control value, in per cent. In the case of `O=C(CCl)Nc1ccc(NC(=O)c2cccs2)cc1`, the figures for the IC50 at Caspase-2 [1] and at Caspase-3 [8] were 1.29 µM and 9.55 µM, respectively. Further, the inhibition at 40 min, 125 µM on Caspase-3 [2] turned out to be 30%. Moreover, the inhibition at 40 min, 62.5 µM at Caspase-3 [3] was determined as 24%. For the same compound, the result on Caspase-2 (Homo sapiens) [4] was Active. For the same compound, on Caspase-2 (Homo sapiens) [5], the Ratio is 5.86 10^4/M/s. Also, the Ratio IC50 in the data set filed under Homo sapiens was found to be 7. The inhibition is 92% at Caspase-2 (Homo sapiens) [6] and 93% on Caspase-2 (Homo sapiens) [7].

For the compound `NC(=O)CI`, the result on Caspase-2 (Homo sapiens) [9] was Active.

`COc1ccc2nc(NC(=O)CCl)sc2c1`: the IC50 on Caspase-2 [1] is 5.25 µM; on Caspase-3 [8] it was above 63.1 µM. The inhibition at 40 min, 125 µM at Caspase-3 [2] amounted to 21.7%. For the same compound, the Ratio IC50 in the data set filed under Homo sapiens is above 12. Also, at Caspase-2 (Homo sapiens) [7], the inhibition was 79.7%.

On to `CN1C(=O)CN(C(=O)CCl)c2ccc(Br)cc21`, for which the IC50 is 3.16 µM at Caspase-2 [1], 6.03 µM on Caspase-2 [13] and above 50.1 µM at Caspase-3 [8]. The inhibition at 40 min, 125 µM at Caspase-3 [2] turned out to be 14%. Further, the result in the data set on HepG2 [10], with HepG2 [12] and on Caspase-2 (Homo sapiens) [4] was Active. Besides, in the data set with HepG2 [11], the outcome was inactive. Further, the inhibition at 40 min, 62.5 µM at Caspase-3 [3] amounted to 0%. Also, the Ratio IC50 in the data set listed under Homo sapiens is above 16. The inhibition at Caspase-2 (Homo sapiens) [6] came out at 62%; on Caspase-2 (Homo sapiens) [7] it was 79%.

Regarding `CC(=O)N[C@H](C(=O)N[C@@H](CC(=O)O)C(=O)N[C@H](C(=O)N[C@@H](C)C(=O)N[C@H](C=O)CC(=O)O)C(C)C)C(C)C` (Ac-VDVAD-aldehyde), the IC50 on Caspase-2 [13] is 0.0479 µM.

For `O=C1CN(C(=O)CCl)c2ccccc2N1`, the IC50 is 1.07 µM and 3.31 µM on Caspase-2 [1]; 28.8 µM at Caspase-3 [8]. Moreover, the inhibition at 40 min, 125 µM at Caspase-3 [2] turned out to be 90%. Besides, the outcome with HepG2 [10], with HepG2 [12] and at Caspase-2 (Homo sapiens) [4] was Active. Also, the result with HepG2 [11] was inactive. In addition, at Caspase-3 [3], the inhibition at 40 min, 62.5 µM turned out to be 59%. Moreover, the Ratio at Caspase-2 (Homo sapiens) [5] was 4.49 10^4/M/s. Moreover, the Ratio IC50 in the data set listed under Homo sapiens stood at 27. In addition, the results for the inhibition at Caspase-2 (Homo sapiens) [6] and at Caspase-2 (Homo sapiens) [7] were 86% and 92%, respectively.

In the case of `Cc1nc(-c2ccc3c(c2)CCN3C(=O)CCl)cs1`, the IC50 at Caspase-2 [1] is 1.82 µM and 3.39 µM; in the data set with HepG2 [12] (HepG2, 22 h) it was 2.24 µM; on Caspase-2 [13], 4.9 µM; at Caspase-3 [8] it was 35.5 µM and > 31.6 µM; with HepG2 [14] it was 1.78 µM. The inhibition at 40 min, 125 µM on Caspase-3 [2] worked out at 16%. The inhibition at 40 min, 62.5 µM at Caspase-3 [3] was determined as 10%. Further, the outcome at Caspase-2 (Homo sapiens) [4] was Active. Besides, the inhibition was found to be 79% on Caspase-2 (Homo sapiens) [6] and 89% on Caspase-2 (Homo sapiens) [7].
